High-throughput results from PubChem BioAssay.
Runt-SMMHC FRET: inhibitors of RUNX1 Runt–CBFb-SMMHC binding, primary screen, biochemical, FRET, Cerulean-Runt, Venus-CBFb-SMMHC, uHTS; Runt-related transcription factor 1 (Homo sapiens) + Core-binding factor subunit beta …; Cerulean-Runt/Venus-CBFb-SMMHC FRET ratio 530/480, 1 h; inhibition, % at 20 µM; 220,000 tested, 0.74% active; AID 1434, 2008;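 active means mean inhibition across duplicate retests at 20 µM reaching about 50%, limit read from the data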;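 further: 0% = DMSO wells and 100% = wells with excess untagged CBFb-SMMHC; inhibitors lower the FRET ratio by blocking Runt binding to CBFb-SMMHC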
Platelet DG rel: inhibitors of platelet dense granule secretion, primary screen, cell-based, MLPCN, human platelets. AID 1663, 2009. human platelet-rich plasma, SFLLRN dense granule ATP release, luminescence. 300,000 tested, 0.22% active. inhibition, %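 (compounds screened at 7.5 µM in platelet-rich plasma)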;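 active means mean replicate score, as percent of positive control, at or above 50; inconclusive means mean below 50 but at least one replicate at or above 50; inactive means mean and every replicate below 50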
Rce1 inhib: yeast Rce1p protease inhibitors, primary screen, biochemical, fluorescence, cell-free homogeneous. 290,000 tested, 0.27% active. CAAX prenyl protease 2 (Saccharomyces cerevisiae (strain ATCC 204508 / S288c)), Q03530. AID 2563, 2010. calls only. yeast membranes, quenched prenylated peptide cleavage fluorescence;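 active means fall in fluorescence gain of 50% or more versus controls, with final raw signal at or below 3038400; inconclusive means same 50% fall but final raw signal above 3038400; inactive means fall in fluorescence gain under 50%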;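 further: plate controls were neutral control wells for no effect and wells lacking membranes for full effect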
Target sequence (Q03530 whole entry, looked up): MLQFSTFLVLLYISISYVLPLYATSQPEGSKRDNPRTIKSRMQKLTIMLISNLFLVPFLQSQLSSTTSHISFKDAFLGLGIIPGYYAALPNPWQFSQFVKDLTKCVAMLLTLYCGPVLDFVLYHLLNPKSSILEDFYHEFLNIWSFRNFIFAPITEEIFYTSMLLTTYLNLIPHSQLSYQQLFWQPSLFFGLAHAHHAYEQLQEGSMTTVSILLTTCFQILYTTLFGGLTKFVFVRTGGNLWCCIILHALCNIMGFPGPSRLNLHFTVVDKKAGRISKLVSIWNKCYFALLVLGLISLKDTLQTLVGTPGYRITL
Runt-CBFb FRET: inhibitors of RUNX1 Runt–CBFb binding, primary screen, biochemical, FRET, Cerulean-Runt, Venus-CBFb, uHTS | 220,000 tested, 0.46% active | inhibition, % at 20 µM | AID 1496, 2009 | Runt-related transcription factor 1 (Homo sapiens) + Core-binding factor subunit beta … | Cerulean-Runt/Venus-CBFb FRET ratio 530/480, 1 h;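 active means inhibition over about 50% at 20 µM in the single-dose screen, limit read from the data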;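 further: 0% = DMSO wells and 100% = excess unlabeled CBFb competitor control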
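test system = Cerulean-tagged RUNX1 Runt domain (FRET donor) fusion protein | reagent = Venus-CBFb binding partner, 100 nM | incubation = protein complex preformed 1 h, compound exposure 1 h, room temperature, dark | detection = FRET fluorescence | read-out basis = loss of energy transfer signal | controls = 5 µM unlabeled CBFb as full-inhibition high control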
RanGTP-Impb inh: inhibitors of RanGTP-importin-beta interaction, primary screen, biochemical, FRET, CFP-Ran, YFP-importin-beta, homogeneous. 300,000 tested, 1.1% active. Ran GTPase (GTP-bound) - importin-beta complex. inhibition, % (no concentration beside the values). cell-free CFP-Ran/YFP-importin-beta FRET ratio;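 active means more than half of the replicate wells show a fall in the fluorescence ratio signal beyond about 16%, limit read from the data, passing the limit was not always enough; inconclusive means exactly half of the replicate wells pass the set limit; inactive means fewer than half of replicates pass the limit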;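 further: 0% = DMSO wells and 100% = Ran loaded with GDP instead of GTP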
YIC counter: YIC intramolecular FRET probe signal interference, dose response, counter-screen for RanGTP-importin-beta inhibitor project, biochemical, fluorescence FRET; IC50, µM; 1,000 tested, 40% active; Purified YIC probe, intramolecular FRET ratio YFP/CFP; shares compounds with RanGTP-Impb inh;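 active means fitted half-maximal inhibitory concentration no more than tenfold above the top dose tested; inconclusive means flat fit with 30 to 70% activity, or poor fit; inactive means half-maximal concentration beyond tenfold above the top dose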
The depositor's hits bear a star; i = inactive; u = inconclusive; x = no result shown. Compounds with a hit are over-represented: about 1.8% of the library has one in this group of screens.

SMILES | Runt-SMMHC FRET | Platelet DG rel | Rce1 inhib | Runt-CBFb FRET | RanGTP-Impb inh | YIC counter
CC(=O)c1cccc(NC(=O)COC(=O)C2=COCCO2)c1 | 1 | -4 | x | 0 | x | x
CCN(/N=C/C=C/c1ccccc1)c1cc(=O)n(C)c(=O)[nH]1 | 1 | 11 | i | 1 | 27* | >50
CCOC(=O)N1CCN(/C=C(\C#N)c2nc3ccccc3s2)CC1 | -2 | 10 | i | -2 | 21* | >50
O=C(O)C1C2CCC(C2)C1C(=O)NCCc1ccc(F)cc1 (stereo not given) | x | 3 | i | x | 21* | >50
CCOc1ccc(N2C(=O)C3C4C=CC(CC4)C3C2=O)c([N+](=O)[O-])c1 (stereo not given) | 1 | 1 | i | 1 | 20* | >50
CCOC(=O)CN1N=C(/C=C/c2ccc(OC)cc2)CCC1=O | 4 | 10 | i | -1 | -1 | x
COc1ccc(C=C2C(=O)OC(C)(C)OC2=O)cc1OC | -4 | 2 | i | 1 | 1 | x
CCn1c(SCC(=O)N(Cc2ccccc2)C2CCS(=O)(=O)C2)nc2ccccc2c1=O (stereo not given) | 0 | -1 | i | -2 | 20* | >50
O=C1C(=O)N(CCS(=O)(=O)c2ccccc2)c2ccc(Cl)cc21 | x | -58 | i | x | 39* | >50
COc1cccc(CNC(=O)C2CCC(CNc3nc(=S)[nH]c4ccccc34)CC2)c1 (stereo not given) | 2 | 1 | i | 0 | 0 | x
NNc1nc(-c2ccccc2Cl)c2cc(Br)ccc2n1 | x | -2 | i | x | 3 | x
COc1ccc(N2CCN(C(=O)CN(C)S(=O)(=O)c3cc(C)ccc3OC)CC2)cc1 | -3 | 3 | i | 0 | -3 | x
O=c1c2ccccc2[nH]c2ccccc12 | 83* | -1 | x | 120* | 19* | 49*
CCOC(=O)C1=C(N)OC2=C(C(=O)CCC2)C1c1sccc1C (stereo not given) | -3 | 2 | i | -2 | 23* | >50
Nc1nc2nn(-c3ccccc3)nc2c(=O)[nH]1 | 0 | 0 | i | -2 | 1 | x
CC1(C)CC(=O)C=C(NCc2ccc(Cl)c(Cl)c2)C1 | -2 | 13 | i | 10 | 3 | x
N#Cc1c(-c2ccccc2Cl)cc(-c2ccccc2)nc1Br | -6 | -46 | i | 2 | 1 | x
Cc1cc2oc3cc(NCCC4CCCN4C)ccc3c(=O)c2cc1C (stereo not given) | x | 12 | i | x | 31* | 8.9*
CCOC(=O)C(Sc1cc(C)nc(N)n1)C(C)=O (stereo not given) | -16 | 6 | i | -1 | 1 | x
Cc1ccc([N+](=O)[O-])c(C(=O)N/N=C/c2cccs2)c1 | 3 | 8 | i | 2 | -3 | x
N#Cc1cnc(N)c(Br)c1 | 1 | -4 | i | -1 | 5 | x
Cc1ccc(OCC(=O)NCCNC(=O)c2ccc(C)nc2)cc1 | x | 2 | i | x | 21* | >50
COC(=O)C1=CN(Cc2ccc(OC)cc2)C=C(C(=O)OC)C1c1cccs1 | 39 | 3 | i | 16 | -2 | x
CCc1ccc(-c2nc(CSCC(=O)N3CCN(c4ccccn4)CC3)c(C)o2)cc1 | -2 | 1 | i | -3 | 18* | >50
Cc1cccc(C)c1OCC(=O)OC/C(O)=C(\C#N)c1nc2ccccc2[nH]1 | 1 | -5 | i | 3 | 26* | >50
SMILES | Runt-SMMHC FRET | Platelet DG rel | Rce1 inhib | Runt-CBFb FRET | RanGTP-Impb inh | YIC counter
O=C(O)c1ccc2nc(-c3ccccc3)sc2c1 | 2 | 9 | i | -1 | -2 | x
Cc1sc2nc(SCC(=O)NCc3ccco3)n(-c3ccccc3)c(=O)c2c1C | -2 | -7 | i | -2 | 23* | >50
O=C(CSCc1ccco1)c1ccc(Cl)s1 | 1 | 2 | i | 2 | 1 | x
COC(=O)c1cc(C(=O)OC)[nH]n1 | -3 | -2 | i | 2 | 20* | >50
Cc1cc(C)c(C2=CC(c3ccccc3)n3ncnc3N2)cc1C (stereo not given) | x | -1 | i | x | 18* | 30*
CCc1ccc(-c2ccc(C(=O)O)c(C)n2)cc1 | -2 | 4 | i | -1 | 3 | x
COc1cc(C(=O)NCCNc2nc3cc(C)ccc3cc2C#N)cc(OC)c1OC | x | 0 | i | x | 17* | 30*
CS(=O)(=O)c1nsc2nc(=O)c(/C=C3\C=Nc4ccccc43)c(N)n12 | 73* | 12 | i | 29 | 25* | 20*
FC(F)(F)c1cnc(-c2cnc(-c3cccnc3)nc2)c(Cl)c1 | 2 | 0 | i | -4 | -2 | x
Cc1ccc2oc(C(=O)N3CCN(Cc4nccn4C)CC3)c(C)c2c1 | x | 14 | i | x | 1 | x
CCOc1ccccc1NC1=CC(=O)CC(c2ccccc2)C1 (stereo not given) | -8 | 14 | i | -2 | 24* | >50
Cc1nc2[nH]c(=O)c3c(n2n1)NC1=C(C(=O)CC(C)(C)C1)C3c1ccccc1 (stereo not given) | 136* | 8 | i | 78* | 49* | 4.3*
O=C(Oc1ccccc1)N(c1ccccc1)c1ccccc1 | -5 | -9 | i | 0 | 3 | x
Cn1c(=O)c2c(ncn2CCOc2ccc(F)cc2)n(C)c1=O | x | 7 | i | x | 16* | >50
Nc1nc(CSc2nc3ccccc3s2)nc(N2CCCCC2)n1 | 1 | 2 | i | -1 | 36* | >50
CCOC(=O)CN1NC2(CCC(C)CC2)NC1=S (stereo not given) | 25 | 0 | i | 48 | 0 | x
N#Cc1c2ncn(CC(=O)c3ccc(Br)cc3)c(=O)c2c2n1CCC2 | -1 | 9 | i | -5 | 16* | >50
CC(=O)c1ccc(OCC(=O)Nc2ccccc2C(=O)NC2CC2)cc1 | x | 0 | i | x | 0 | x
O=C(Cc1n[nH]c(=O)c2ccccc12)NCc1ccccn1 | 4 | 4 | i | 1 | 23* | >50
CCCNc1cc(C)c(C#N)c2nc3ccccc3n12 | 45 | x | x | 13 | x | x
CCCOc1ccc(Cc2c(Cl)nc(SC)nc2N(C)C)cc1 | 0 | -2 | i | 1 | 1 | x
O=C(O)Cn1cc(/C=C2\SC(=O)N(c3ccccc3)C2=O)c2ccccc21 | 29 | 2 | i | 14 | 24* | 39*
CN1CCN(S(=O)(=O)c2cccc(C(=O)NC3CCCC3)c2)CC1 | x | 5 | i | x | 1 | x
COc1ccc(-n2c(SCC(=O)N3CCc4ccccc43)nnc2-c2c[nH]c3ccccc23)cc1 | 2 | -1 | i | 0 | -1 | x
O=C(CN1C(=O)NC2(CCCC2)C1=O)Nc1nc2c(F)cc(F)cc2s1 | x | 0 | i | x | 20* | >50
